Experimental data reported in ChEMBL document CHEMBL4190330, “Discovery of Potent and Selective A2A Antagonists with Efficacy in Animal Models of Parkinson's Disease and Depression” (ACS Med Chem Lett, 2017).
Calls of active or inactive are those of the source. No cut-off for these calls is given here.

Tests used:
[1] = Ratio of AUC (0 to 4 hrs) in Wistar rat brain to plasma at 3 mg/kg, iv by LC-MS/MS analysis; type: ADME, organism-based; conditions: read-out: Ratio AUC
Rattus norvegicus [2] = assay: Anti-parkinson's activity in po dosed Wistar rat assessed as reversal of haloperidol-induced catalepsy measured after 1 to 4 hrs; type: functional, organism-based
Outline: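 Haloperidol-induced catalepsy in rats; oral dosing; catalepsy scored at 1, 2 and 4 h; ED50 derived; mean ± SEM, n=6-7.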

hERG [3] = molecular target: T1, hERG (Homo sapiens, UniProt Q12809); assay: Inhibition of human ERG at 10 uM relative to control
[4] = AUC (0 to t) in Wistar rat at 10 mg/kg, po administered via gavage by LC-MS/MS analysis; type: ADME, organism-based; conditions: in vivo
[5] = molecular target: T2, Adenosine receptor A3 (Homo sapiens) (UniProt P0DMS8); assay: Displacement of [3H]-HEMADO from human A3 receptor expressed in HEK293 cell membranes at 10 uM after 90 mins radioligand binding assay
T2 sequence (whole entry): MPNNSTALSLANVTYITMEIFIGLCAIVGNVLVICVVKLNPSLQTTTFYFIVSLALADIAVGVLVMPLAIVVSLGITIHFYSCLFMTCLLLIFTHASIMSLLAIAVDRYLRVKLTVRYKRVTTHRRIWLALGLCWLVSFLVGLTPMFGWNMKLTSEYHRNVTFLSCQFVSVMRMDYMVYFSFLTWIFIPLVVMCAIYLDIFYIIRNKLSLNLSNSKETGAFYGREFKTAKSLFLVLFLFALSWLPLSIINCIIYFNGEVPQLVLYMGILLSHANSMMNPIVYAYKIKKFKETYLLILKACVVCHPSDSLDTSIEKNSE
Outline: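 Membranes from HEK-293 cells overexpressing human A3 receptor; points in triplicate; highest concentration tested 10 µM.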

Cytochrome P450 1A2 = molecular target: T3, Cytochrome P450 1A2 (Homo sapiens, UniProt P05177); assay: Inhibition of CYP1A2 (unknown origin); type: ADME
T3 sequence (P05177 whole entry): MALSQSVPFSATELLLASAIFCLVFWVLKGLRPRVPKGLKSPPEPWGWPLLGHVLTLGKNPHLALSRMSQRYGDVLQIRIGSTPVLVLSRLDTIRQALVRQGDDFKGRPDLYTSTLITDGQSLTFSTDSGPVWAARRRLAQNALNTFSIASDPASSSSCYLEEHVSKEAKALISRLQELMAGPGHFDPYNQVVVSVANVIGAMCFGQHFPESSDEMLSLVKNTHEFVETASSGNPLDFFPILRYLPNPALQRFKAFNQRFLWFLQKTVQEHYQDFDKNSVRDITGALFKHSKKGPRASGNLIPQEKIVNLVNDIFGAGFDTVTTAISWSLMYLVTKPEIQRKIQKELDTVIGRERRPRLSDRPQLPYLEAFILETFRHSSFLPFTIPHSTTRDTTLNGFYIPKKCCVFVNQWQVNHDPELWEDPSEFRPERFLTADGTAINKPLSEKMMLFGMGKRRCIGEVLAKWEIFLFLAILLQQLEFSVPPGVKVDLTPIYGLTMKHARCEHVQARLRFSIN

Cytochrome P450 3A4 = Cytochrome P450 3A4 (Homo sapiens, UniProt P08684); assay: Inhibition of CYP3A4 (unknown origin); type: ADME
Adenosine receptor A2b = molecular target: T4, Adenosine receptor A2b (Homo sapiens, UniProt P29275); assay: Displacement of [3H]-MRS-1754 from human A2B receptor expressed in HEK293 cell membranes after 90 mins radioligand binding assay
T4 sequence (P29275 whole entry): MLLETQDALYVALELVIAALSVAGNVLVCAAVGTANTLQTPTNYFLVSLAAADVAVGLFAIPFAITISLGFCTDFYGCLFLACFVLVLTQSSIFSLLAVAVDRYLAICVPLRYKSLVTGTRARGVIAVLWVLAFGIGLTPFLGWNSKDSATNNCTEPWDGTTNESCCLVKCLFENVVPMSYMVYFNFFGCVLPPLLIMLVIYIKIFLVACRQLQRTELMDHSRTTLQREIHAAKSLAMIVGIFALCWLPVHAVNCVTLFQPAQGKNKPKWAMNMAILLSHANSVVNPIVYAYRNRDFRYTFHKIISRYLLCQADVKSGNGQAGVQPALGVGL
Outline: (§1)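 Membranes from HEK-293 cells overexpressing the relevant human adenosine receptor subtype; all points in triplicate; Ki derived from 8-concentration IC50 curves.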

Cytochrome P450 2C9 = Cytochrome P450 2C9 (Homo sapiens, UniProt P11712); assay: Inhibition of CYP2C9 (unknown origin); type: ADME
Cytochrome P450 2C19 = Cytochrome P450 2C19 (Homo sapiens, UniProt P33261); assay: Inhibition of CYP2C19 (unknown origin); type: ADME
hERG [6] = molecular target: T1, hERG; assay: Inhibition of human ERG at 3 uM relative to control
[7] = Metabolic stability in rat liver microsomes assessed as metabolic rate; type: ADME, microsome
Outline: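 Liver microsomes (mouse, rat, dog, human) at 0.125 mg/mL protein; metabolic rate expressed as nmol/min/mg.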

[8] = Oral bioavailability in Wistar rat at 10 mg/kg administered via gavage by LC-MS/MS analysis; type: ADME, organism-based; conditions: in vivo
Outline: (§2)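 Male Wistar rats, n = 4; oral dose 10 mg/kg as suspension in 1% Tween 80 with 0.5% w/v NaCMC; values are means.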

[9] = Cmax in Wistar rat at 10 mg/kg, po administered via gavage by LC-MS/MS analysis; type: ADME, organism-based; set-up: dose 10 mg/kg, route oral; conditions: in vivo; outline: as §2
[10] = Terminal half-life in Wistar rat at 3 mg/kg, iv by LC-MS/MS analysis; type: ADME, organism-based; conditions: in vivo, read-out: beta t1/2 (converted)
Outline: (§3)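 Male Wistar rats, n = 4; iv dose 3 mg/kg in 10% NMP, 10% Cremophor EL, acetate buffer pH 4.2 q.s.; values are means.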

Mus musculus = assay: Antidepressant-like activity in po dosed mouse assessed as reduction in immobility time treated 1 hr prior to testing measured last 4 mins of 6 mins test by forced swim test
Rattus norvegicus [11] = assay: Toxicity in 6-OHDA-lesioned Wistar rat model of parkinson's disease assessed as induction of dyskinesia at 0.3 to 3 mg/kg, po administered twice daily for 21 days; type: organism-based; conditions: in vivo, 504 h
Outline: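 6-OHDA-lesioned rats given oral test compound (0.3-3 mg/kg) with L-DOPA, repeated daily; abnormal involuntary movements scored; mean ± SEM, n=6-7.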

[12] = Protein binding in mouse plasma; type: ADME, cell-free; conditions: read-out: PPB (converted)
[13] = Tmax in Wistar rat at 10 mg/kg, po administered via gavage by LC-MS/MS analysis; type: ADME, organism-based; conditions: in vivo; outline: as §2
[14] = Volume of distribution at steady state in Wistar rat at 3 mg/kg, iv by LC-MS/MS analysis; type: ADME, organism-based; conditions: in vivo, read-out: Vdss; outline: as §3
Adenosine receptor A2a [15] = molecular target: T5, Adenosine receptor A2a (Homo sapiens, UniProt P29274); assay: Displacement of [3H]ZM241385 from human A2A receptor expressed in HEK293 cell membranes after 90 mins radioligand binding assay; outline: as §1
Adenosine receptor A2a [16] = molecular target: T5, Adenosine receptor A2a; assay: Antagonist activity at human A2A receptor expressed in HEK293 cell membranes assessed as reduction in CGS-21680-induced cAMP level pretreated for 15 mins followed by CGS-21680 addition measured after 30 mins by HTRF assay; type: functional, cell-based
Outline: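 HTRF-based cAMP functional assay; each compound tested at 12 concentrations, every point in triplicate; Ki given as mean of two independent experiments (n=2).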

T1 sequence (Q12809 whole entry): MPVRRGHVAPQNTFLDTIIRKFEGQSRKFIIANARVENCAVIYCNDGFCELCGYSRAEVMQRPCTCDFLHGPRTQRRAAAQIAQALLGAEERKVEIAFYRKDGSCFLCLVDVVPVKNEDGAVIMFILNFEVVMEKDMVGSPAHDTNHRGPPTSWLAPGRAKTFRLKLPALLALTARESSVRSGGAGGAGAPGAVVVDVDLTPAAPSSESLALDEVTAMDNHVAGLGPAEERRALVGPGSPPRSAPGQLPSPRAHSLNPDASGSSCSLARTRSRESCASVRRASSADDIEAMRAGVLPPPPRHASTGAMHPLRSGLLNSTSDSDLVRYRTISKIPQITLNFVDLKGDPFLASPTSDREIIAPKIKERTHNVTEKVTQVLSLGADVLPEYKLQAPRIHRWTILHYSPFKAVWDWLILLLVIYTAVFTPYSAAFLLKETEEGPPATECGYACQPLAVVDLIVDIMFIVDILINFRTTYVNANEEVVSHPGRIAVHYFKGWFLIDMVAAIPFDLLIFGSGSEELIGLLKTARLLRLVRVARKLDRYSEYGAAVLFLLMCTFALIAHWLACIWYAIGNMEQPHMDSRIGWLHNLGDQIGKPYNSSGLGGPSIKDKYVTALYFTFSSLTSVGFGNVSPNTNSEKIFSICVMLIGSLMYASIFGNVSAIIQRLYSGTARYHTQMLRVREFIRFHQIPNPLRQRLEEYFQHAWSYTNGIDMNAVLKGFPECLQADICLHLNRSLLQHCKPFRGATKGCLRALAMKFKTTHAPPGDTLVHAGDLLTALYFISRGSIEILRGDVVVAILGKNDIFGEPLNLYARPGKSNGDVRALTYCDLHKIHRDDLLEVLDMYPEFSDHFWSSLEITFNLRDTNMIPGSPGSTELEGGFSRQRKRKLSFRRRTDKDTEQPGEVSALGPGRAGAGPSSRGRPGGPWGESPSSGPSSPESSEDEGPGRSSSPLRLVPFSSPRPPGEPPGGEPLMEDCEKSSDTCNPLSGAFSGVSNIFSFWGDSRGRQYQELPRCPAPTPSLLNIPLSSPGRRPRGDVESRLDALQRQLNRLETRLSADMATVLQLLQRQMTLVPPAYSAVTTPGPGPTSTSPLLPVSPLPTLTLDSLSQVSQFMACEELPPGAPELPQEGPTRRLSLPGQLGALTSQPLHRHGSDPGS
T5 sequence (P29274 whole entry): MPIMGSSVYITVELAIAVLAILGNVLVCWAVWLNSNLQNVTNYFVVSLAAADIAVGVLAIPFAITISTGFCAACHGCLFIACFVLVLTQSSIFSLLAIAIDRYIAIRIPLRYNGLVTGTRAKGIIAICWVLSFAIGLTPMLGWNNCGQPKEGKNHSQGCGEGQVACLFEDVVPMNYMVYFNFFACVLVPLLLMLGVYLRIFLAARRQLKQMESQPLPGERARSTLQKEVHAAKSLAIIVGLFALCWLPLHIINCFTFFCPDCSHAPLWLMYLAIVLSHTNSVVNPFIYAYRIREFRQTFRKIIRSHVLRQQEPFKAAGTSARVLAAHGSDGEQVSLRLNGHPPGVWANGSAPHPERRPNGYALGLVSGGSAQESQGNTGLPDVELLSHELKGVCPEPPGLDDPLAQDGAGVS
Chain of Cytochrome P450 2C19 (P33261 whole entry): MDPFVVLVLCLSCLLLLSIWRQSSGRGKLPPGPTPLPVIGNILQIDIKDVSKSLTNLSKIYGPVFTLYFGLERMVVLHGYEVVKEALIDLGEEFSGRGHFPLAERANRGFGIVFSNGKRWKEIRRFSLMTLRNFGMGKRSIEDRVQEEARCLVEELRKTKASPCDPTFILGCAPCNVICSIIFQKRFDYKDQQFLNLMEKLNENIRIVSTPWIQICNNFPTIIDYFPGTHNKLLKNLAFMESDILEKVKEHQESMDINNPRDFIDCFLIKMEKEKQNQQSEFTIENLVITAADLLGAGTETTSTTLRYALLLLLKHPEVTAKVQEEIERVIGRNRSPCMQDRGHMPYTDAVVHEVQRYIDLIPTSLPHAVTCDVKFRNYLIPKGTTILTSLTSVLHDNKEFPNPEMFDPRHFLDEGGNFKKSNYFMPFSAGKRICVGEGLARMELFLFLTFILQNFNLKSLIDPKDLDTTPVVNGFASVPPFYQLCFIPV
Chain of Cytochrome P450 3A4 (P08684 whole entry): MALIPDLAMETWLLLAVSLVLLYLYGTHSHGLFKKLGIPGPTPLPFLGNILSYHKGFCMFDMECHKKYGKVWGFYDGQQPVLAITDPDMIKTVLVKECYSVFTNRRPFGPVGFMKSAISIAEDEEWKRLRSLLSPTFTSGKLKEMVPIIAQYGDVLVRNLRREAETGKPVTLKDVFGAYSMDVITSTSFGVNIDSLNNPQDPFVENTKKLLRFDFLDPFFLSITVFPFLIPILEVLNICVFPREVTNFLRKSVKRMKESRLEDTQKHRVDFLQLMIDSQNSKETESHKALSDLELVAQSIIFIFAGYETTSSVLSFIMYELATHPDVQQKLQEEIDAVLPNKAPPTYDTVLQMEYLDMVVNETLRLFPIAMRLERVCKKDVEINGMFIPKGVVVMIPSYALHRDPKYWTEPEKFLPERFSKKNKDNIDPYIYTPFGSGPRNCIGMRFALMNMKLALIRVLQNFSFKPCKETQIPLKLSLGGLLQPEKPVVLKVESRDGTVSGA
Chain of Cytochrome P450 2C9 (P11712 whole entry): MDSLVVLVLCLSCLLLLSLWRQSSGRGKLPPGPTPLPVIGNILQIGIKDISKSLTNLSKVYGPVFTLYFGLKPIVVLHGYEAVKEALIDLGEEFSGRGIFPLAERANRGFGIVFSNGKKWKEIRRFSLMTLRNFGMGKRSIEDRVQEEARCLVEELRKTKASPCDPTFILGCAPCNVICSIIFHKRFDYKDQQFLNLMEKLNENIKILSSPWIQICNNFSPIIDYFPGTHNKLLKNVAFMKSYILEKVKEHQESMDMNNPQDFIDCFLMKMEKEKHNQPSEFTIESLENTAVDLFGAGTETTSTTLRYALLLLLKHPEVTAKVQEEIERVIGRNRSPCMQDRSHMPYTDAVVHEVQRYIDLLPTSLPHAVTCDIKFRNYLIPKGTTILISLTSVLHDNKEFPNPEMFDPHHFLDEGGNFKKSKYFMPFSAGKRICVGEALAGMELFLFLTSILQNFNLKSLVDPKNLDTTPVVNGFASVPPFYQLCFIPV

SMILES: COCCOc1ccc(N2CCN(CCn3c(=O)n(C)c4c3nc(N)n3nc(-c5nccs5)nc43)CC2)cc1F
- Kp [1]: 0.38
- Activity (Rattus norvegicus [2]): Dose-dependent effect
- ED50 (Rattus norvegicus [2]): 4.49 mg/kg
- inhibition at 10 µM (hERG [3]): 38%
- AUC(0-t) [4]: 2.2 µM·h
- inhibition [5]: inactive
- IC50 (Cytochrome P450 1A2): > 10 µM
- IC50 (Cytochrome P450 3A4): > 10 µM
- Ki (Adenosine receptor A2b): 5 µM
- IC50 (Cytochrome P450 2C9): > 10 µM
- IC50 (Cytochrome P450 2C19): > 10 µM
- inhibition at 3 µM (hERG [6]): 28%
- Drug metabolism [7]: 0 nmol/min/mg
- bioavailability [8]: 32%
- Cmax [9]: 600 nM
- half-life [10]: 60 min
- ED50 (Mus musculus): 5.29 mg/kg
- Activity (Rattus norvegicus [11]): Non-Toxic
- fraction unbound [12]: 0.49
- Tmax [13]: 48 min
- Vd [14]: 3.6 L/kg
- Ki (Adenosine receptor A2a [15]): 0.0015 µM
- Ki (Adenosine receptor A2a [16]): 0.0004 µM
